# This is a sample that favours compounds with a hit; in the whole collection about 4.1% have one here.
# hERG rescue = compounds protecting human hERG from proarrhythmic drug block; Q12809; CHO-hERG, FluxOR thallium flux, dofetilide IC70 present; activation (rescue from dofetilide block), less the hit threshold, % at 10 µM; 310,000 tested, 0.51% active; AID 1511;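 active = activation above the mean of controls blocked by dofetilide plus 5 SD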;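 also: thallium influx through hERG after potassium depolarization seen as dye fluorescence rise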
# KCNK3 inh = human KCNK3 channel inhibition, primary screen; CHO-KCNK3 thallium flux, FluxOR fluorescence; active compounds read low; B-score at 10 µM; O14649; 340,000 tested, 0.84% active;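 active = B-score under library mean minus 4 SD, starting fluorescence ratio at most library mean plus 5 SD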;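 also: more negative B-score means stronger inhibition of thallium flux through KCNK3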
# KCNQ1 pot = potentiators or activators of human KCNQ1 potassium channel. CHO-K1 KCNQ1, thallium flux FluxOR fluorescence; active compounds read high. B-score at 10 µM. 310,000 tested, 0.35% active;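 active = fluorescence ratio B-score, a plate-corrected score, at least three library SD, with initial intensity B-score within 5 SD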
#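 Assay system: CHO-K1 cells stably expressing KCNQ1. Medium: assay buffer for compound exposure, DMSO matched across wells. Timing: 37 °C overnight plating, 90-min dark dye load, 20-min compound pretreatment. Signal: kinetic FluxOR fluorescence, 10 s baseline plus 110 s post-stimulus.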
# KCNQ1 block = blocks the human KCNQ1 potassium channel; P51787; CHO-K1 KCNQ1, FluxOR thallium flux fluorescence; active compounds read high; B-score at 10 µM; 310,000 tested, 1.3% active;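 active = compounds whose thallium flux B-score, printed positive for inhibition, exceeds three library SD while starting fluorescence stays within three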;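 also: channel opened by potassium depolarization with thallium stimulus after 20 min compound exposure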
# Cl transport mod = modulates chloride dependent transport by human KCC2; B-score of Tl+ flux slope (higher = more flux/activation; lower = inhibition) at 10 µM; KCC2 cells, thallium flux FluoZin-2 fluorescence; 190,000 tested, 2.2% active; Q9H2X9; AID 1456;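 active = thallium flux slope and its plate-corrected score both differing from the plate sample mean at a set confidence after two filtering rounds, in either direction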;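 also: slope of fluorescence scaled to starting intensity during 10 to 20 s after thallium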
# KCNK9 inh = blocks the human KCNK9 two-pore domain potassium channel; Q9NPC2; HEK293 KCNK9, FluxOR thallium flux fluorescence; active compounds read low; B-score at 10 µM; 310,000 tested, 1.2% active; AID 488922;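 active = ratio B-score over 3 SD below the library mean, with starting fluorescence within 5 SD of its mean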;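 also: negative B-score means less thallium flux so channel inhibition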
# KCC2 sec1 = KCC2 (human) modulation, secondary assay; 3,700 tested, 15% active; AID 1713; shares compounds with Cl transport mod; HEK293-KCC2, thallium flux, FluoZin2 fluorescence; active compounds read high; normalised thallium flux (F/F0 slope) at 10 µM;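 active = thallium flux slope above the same plate's solvent-only control mean plus 3 SD; inconclusive = the two replicate wells disagree; inactive = no significant difference from solvent-only control wells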
# KCC2 bumet counter = thallium flux persisting under bumetanide in KCC2 cells, counter-screen secondary assay | HEK293-KCC2 + bumetanide/ouabain, thallium flux FluoZin2; active compounds read high | normalized thallium flux at 10 µM | AID 1714 | 3,700 tested, 49% active | shares compounds with Cl transport mod;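 active = thallium entry rate above the same plate's blocked-transporter control wells by more than 3 SD; inconclusive = the two repeat wells disagree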;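 also: raw slope of fluorescence over initial fluorescence between 10 and 20 s after thallium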
# KCC2 sec2 = confirmation of human KCC2 transport modulators; shares compounds with Cl transport mod; HEK293-KCC2, thallium flux FluoZin2 fluorescence; actives lie on both sides; F/F0 rise rate, 10–20 s post-thallium; normalized thallium flux at 10 µM; 3,700 tested, 23% active;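 active = thallium flux slope more than 3 SD above or below the plate's solvent-only control mean, mostly below; inconclusive = the two repeat wells disagreed; inactive = no significant shift from solvent-only controls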;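 also: raw slope with 0.1% DMSO as baseline and bumetanide as block control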
# HEK293 Tl flux = acts in parental HEK cells, KCC2 counter-screen | 3,700 tested, 46% active | shares compounds with Cl transport mod | AID 1716 | thallium flux rate (normalised fluorescence) at 10 µM | HEK293 parental cells, thallium flux FluoZin2, ouabain; baseline-ratio fluorescence slope, 10–20 s after thallium;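 active = thallium flux rate significantly above the same plate's solvent-only control wells, beyond their mean plus 3 SD; inconclusive = the two replicate wells gave conflicting results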
# KCC2 ouabain = KCC2 (human) modulation, ouabain retest; shares compounds with Cl transport mod; HEK293-KCC2, thallium flux FluoZin2 fluorescence; bidirectional: low = inhibitor, high = activator; raw Tl+ flux slope (below DMSO = inhibition, above = activation) at 10 µM; 3,700 tested, 48% active; AID 1717;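 active = thallium flux slope beyond 3 SD from same-plate DMSO control mean in most replicates, usually higher, sometimes lower; inconclusive = repeat tests gave conflicting results; inactive = no significant difference from controls in most replicates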;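 also: slope of initial-normalized fluorescence between seconds 10 and 20 after thallium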
# HEK293 Tl flux2 = parental HEK flux effect, counter-screen 2. 3,700 tested, 33% active. thallium flux slope at 10 µM. shares compounds with Cl transport mod. HEK293 parental, thallium flux FluoZin-2 fluorescence slope;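 active = thallium flux slope above the same plate's solvent-control mean plus 3 SD in both duplicate wells; inconclusive = duplicate wells that disagreed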;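 also: run without ouabain in cells lacking the KCC2 cotransporter; slope of fluorescence scaled to its starting value between 10 and 20 s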
# The depositor's hits bear a star; i = inactive; ? = inconclusive; nt = not tested or not shown.
SMILES,hERG rescue,KCNK3 inh,KCNQ1 pot,KCNQ1 block,Cl transport mod,KCNK9 inh,KCC2 sec1,KCC2 bumet counter,KCC2 sec2,HEK293 Tl flux,KCC2 ouabain,HEK293 Tl flux2
Fc1ccc(NC(=S)Nc2cc(Cl)ccc2Cl)cc1,-5.9,i,i,i,3.53*,i,0.00799,0.0155*,?,0.0183*,0.0263*,0.0146*
CCOC(=O)c1ccc(CNC(=O)CCC(=O)O)cc1,-11.9,i,i,i,nt,i,0.0101,0.00514,0.0344,0.00704,0.0221,0.0101
CC(C)NC(=O)N(C)C[C@@H]1Oc2c(NC(=O)C3CCOCC3)cccc2C(=O)N([C@@H](C)CO)C[C@H]1C,nt,i,nt,nt,nt,nt,nt,nt,nt,nt,nt,nt
CCc1ccc(OCC(=O)N2CCN(c3ccccn3)CC2)c(Br)c1,-4.7,i,i,i,nt,i,nt,nt,nt,nt,nt,nt
c1ccc(-c2nc(CSc3n[nH]c(-c4cccs4)n3)cs2)cc1,-13.3,i,i,i,-3.78*,i,0.00626,0.00453,0.0238*,0.00669,0.0162,0.0101
CCc1ccc(CNC(=O)C2CCCN(S(=O)(=O)N(CC)c3ccccc3)C2)cc1 (stereo not drawn),-9.5,i,i,i,nt,i,nt,nt,nt,nt,nt,nt
Cn1nnnc1SCCNCc1ccncc1,-3.2,i,i,i,nt,i,0.00928,0.00723,0.0301,?,0.0215,0.00954
COc1ccc(NC(=S)N/C(=N/S(=O)(=O)c2ccc(C)cc2)c2ccccc2)cc1,-2.0,i,i,i,4.18*,i,?,0.02*,0.0321,0.0129*,0.0262*,0.0122
O=C(Oc1c(Cl)cc(Cl)c2cccnc12)c1cccs1,-5.6,i,i,i,3*,i,0.00833,0.0299*,0.0344,0.0158*,0.0351*,?
N#Cc1cc2c(nc1SCC(O)CS(=O)(=O)Cc1ccccc1)CCCC2 (stereo not drawn),-11.2,i,i,i,-2.87*,i,?,0.00533,0.0317,0.0072,?,0.0102
N#Cc1c(Nc2ccccc2)sc(C(=O)c2ccc(F)cc2)c1N,-5.1,i,i,i,0.482,i,nt,nt,nt,nt,nt,nt
O=C(NC(=S)NC1CCCC1)c1ccccc1Br,-3.3,i,i,i,8.79*,i,0.013*,0.0548*,0.0369,0.0218*,?,0.0149*
O=C(N/N=C/c1cccnc1)c1cccs1,-7.0,i,i,i,-3.67*,i,0.00673,0.00491,0.0325,0.00748,0.019,0.0102
CCC(C)NC(=O)CSc1nc(-c2cccs2)cc(C(F)(F)F)n1 (stereo not drawn),-1.0,i,i,i,2.86*,i,0.0058,0.00441,0.0301,0.00745,0.0192,0.0104
Nc1ccc(Br)c2c1C(=O)c1ccccc1C2=O,-20.9,nt,i,i,-3.84*,i,?,?,0.0316,?,0.0185,0.0107
CCOc1ccccc1C(=O)Nc1ccc(S(=O)(=O)Nc2nccc(C)n2)cc1,-2.6,i,i,i,nt,i,nt,nt,nt,nt,nt,nt
COC(=O)c1ccc(C(=O)OC)c(NC(=O)N2c3ccccc3Sc3ccccc32)c1,-5.5,i,i,i,nt,i,nt,nt,nt,nt,nt,nt
C=COCCNC(=S)Nc1cccc(Cl)c1,-4.5,i,i,i,0.0196,i,nt,nt,nt,nt,nt,nt
CCCCn1c(SCC(=O)NCc2ccccc2)nc2ccc(N3CCOCC3)cc2c1=O,-12.5,i,i,i,3.99*,i,0.00705,0.016*,0.0343,0.0112*,?,?
CCCn1c(SCC(N)=O)nc2c(c1=O)C1(CCCC1)Cc1ccccc1-2,0.3,i,i,i,nt,i,0.0132*,0.031*,0.0363,0.0169*,?,0.0123*
Cc1ccc(C(=O)CSc2nnc(-c3ccco3)n2Cc2ccccc2)cc1,-6.1,i,i,i,-3.2*,i,0.00635,0.00363,0.0314,?,0.0134*,0.0107
CCn1c2ccc(C)cc2c2nnc(NN)nc21,-10.3,i,i,i,-6.94*,i,0.0103,?,0.0344,0.00748,0.0232,0.0108
Cc1cccc(OCCCOc2cccc3cccnc23)c1C,-7.4,i,i,i,nt,i,nt,nt,nt,nt,nt,nt
CC(C)Cn1c(=S)[nH]c2ccccc2c1=O,-0.9,i,i,i,63.9*,i,0.00991*,0.123*,0.0861*,0.0861*,0.0917*,0.0854*
CCN(CC)CCCNC(=O)c1cn(CCOC)c(=O)c2c1c1ccccc1n2C,-6.0,i,i,i,nt,i,0.00944,?,0.0339,0.00751,0.0207,0.0105
SMILES,hERG rescue,KCNK3 inh,KCNQ1 pot,KCNQ1 block,Cl transport mod,KCNK9 inh,KCC2 sec1,KCC2 bumet counter,KCC2 sec2,HEK293 Tl flux,KCC2 ouabain,HEK293 Tl flux2
COc1ccc(OCC(=O)NC(=S)N2CCCc3ccccc32)cc1,2.5,i,i,i,24.1*,i,0.0211*,0.0374*,0.0344,0.0213*,0.0286*,0.0209*
C=C(C)Cn1c(=S)[nH]c2ccccc2c1=O,-11.9,i,i,i,25.2*,i,0.0145*,0.0741*,0.0307,0.0244*,0.0486*,0.014*
O=C(NCc1ccccc1)C(=O)Nc1nc(-c2ccccc2)cs1,-0.5,i,i,i,27.4*,i,0.0208*,0.0371*,0.0341,0.0532*,0.0392*,0.0161*
O=C(Nc1ccc(F)cc1)c1ccc(CSc2ccccc2)o1,-2.7,i,i,i,-3.4*,i,0.00786,0.00713,0.0337,0.00382,0.0151*,0.0107
COc1ccc(/C=C2/SC(=S)N(NS(=O)(=O)c3ccccc3)C2=O)cc1,-4.9,i,i,i,nt,i,nt,nt,nt,nt,nt,nt
O=C(Nc1nc(-c2ccccc2)ns1)c1cccs1,-7.9,i,i,i,nt,i,0.00694,0.00497,0.0264,0.00692,0.0149*,0.00976

# From PubChem
